HDAC3 inhib: inhibitors of human histone deacetylase 3 | AID 2718 | inhibition, % at 8.3 µM | 320,000 compounds, 0.15% hits | recombinant HDAC3, fluorogenic peptide/trypsin coupled, fluorescence; in the data active = inhibition above about 26%, passing the limit was not always enough; inconclusive = no clear call, values can overlap the other calls
Target sequence (O15379 whole entry, looked up): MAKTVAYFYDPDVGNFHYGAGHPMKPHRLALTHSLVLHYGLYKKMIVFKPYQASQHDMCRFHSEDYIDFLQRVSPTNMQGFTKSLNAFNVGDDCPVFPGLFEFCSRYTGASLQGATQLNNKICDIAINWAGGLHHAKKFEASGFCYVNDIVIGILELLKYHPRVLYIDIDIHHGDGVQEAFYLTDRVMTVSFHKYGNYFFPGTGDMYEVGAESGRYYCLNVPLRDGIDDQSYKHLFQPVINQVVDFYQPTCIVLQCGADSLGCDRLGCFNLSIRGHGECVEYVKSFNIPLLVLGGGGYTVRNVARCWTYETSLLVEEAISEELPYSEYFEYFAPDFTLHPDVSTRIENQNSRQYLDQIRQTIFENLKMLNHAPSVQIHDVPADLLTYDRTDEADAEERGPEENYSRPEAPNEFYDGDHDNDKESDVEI
AI-2 QS mod: modulates the Vibrio harveyi AI-2 quorum sensing system; 300,000 compounds, 0.4% hits; activity change, % at 7.5 µM; Vibrio harveyi JMH597 AI-2 luminescence/OD600 ratio, 9 h; active compounds read low; strain lacks LuxN and CqsS sensors; 0 = neutral-control median; AID 2094; in the data active = activity change below about -75%, passing the limit was not always enough; inconclusive = no clear call, values can overlap the other calls;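 also: luminescence divided by OD600 gain over 9 h not by final OD600 alone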
T cruzi repl: T. cruzi replication inhibition; 300,000 compounds, 1.4% hits; inhibition, % (no concentration beside the values); T. cruzi beta-gal in NIH3T3, luminescence, 90 h;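 active = mean inhibition across valid replicates above about 55%, limit read from the data; inconclusive = mean below that limit but half or more replicates reach it; inactive = mean below it, under half of replicates reach it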;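 also: signal also drops with host cell toxicity which is not excluded here; 0% = plate median of DMSO wells and 100% = zero luminescence signal; higher percent means less beta-gal luminescence so fewer parasites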
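compound dosing = single 50 nL compound addition per well in DMSO | material = NIH/3T3 host cells with β-galactosidase reporter T. cruzi | input = 5,000 host fibroblasts per well | timing = ≥90 h infection period, 3 h prior cell attachment | read-out basis = percent inhibition of parasite-derived β-gal signal | detection = GalScreen β-gal luminescence, detergent lysis, 60 min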
Efflux pump inh: blocks antifungal efflux pumps in multiplex yeast assay; S. cerevisiae Candida pump triplex, Nile Red efflux; inhibition, % at 10 µM; AID 485275; 330,000 compounds, 0.44% hits;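 active = plate passing quality check with inhibition over a set limit, or well fluorescence over plate mean plus 4 SD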;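 also: Nile Red retained in pooled yeast measured as flow cytometry median fluorescence; 0% = buffer negative control and 100% = Enniatin B positive control; higher means more Nile Red kept so more efflux inhibition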
PolyA inh: yeast polyadenylation inhibition; S. cerevisiae SKY197-pL101 polyadenylation reporter, beta-gal luminescence; efflux-impaired pdr1/pdr3 knockout yeast; score 100 = 6 SD above DMSO; 300,000 compounds, 0.02% hits; activity score, % at 12 µM;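 active = lowest replicate activity score at least 50, where 100 means six control SD above control mean; inconclusive = lowest score under 50 but half or more replicates reach 50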;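 also: yeast exposed to compound for 9 h at 30 °C; higher score means more reporter readthrough which indicates perturbed polyadenylation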
Cmpd fluor yeast: flagged as fluorescent in efflux inhibitor counter-screen; AID 588517; fluorescence ratio to DMSO, % at 10 µM; shares compounds with Efflux pump inh; 1,700 compounds, 4% hits; S. cerevisiae AD/pABC3, compound fluorescence, flow cytometry;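 active = fluorescence ratio to DMSO above its plate's cutoff, the plate mean ratio plus 5 SD, cut at about 210% in these data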;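 also: unstained yeast with no Nile Red so the signal is compound autofluorescence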
Mdr1 pump inh: inhibitors of Candida albicans Mdr1 efflux pump. 1,700 compounds, 1% hits. inhibition, % at 10 µM. S. cerevisiae AD/CaMDR1, Nile Red efflux, flow cytometry. shares compounds with Efflux pump inh; in the data active = inhibition above about 26%;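 also: 0% = DMSO vehicle and 100% = reference inhibitor; higher means more Nile Red retained so more efflux inhibition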
CaCdr2 efflux inh: blocks the Candida albicans Cdr2 efflux pump in yeast. shares compounds with Efflux pump inh. S. cerevisiae AD/CaCDR2, Nile Red retention, flow cytometry. Nile Red retention ratio vs DMSO, % at 10 µM. 1,700 compounds, 4% hits. AID 588520; in the data active = Nile Red retention ratio vs DMSO above about 190%;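 also: higher ratio means more blocking of Cdr2 efflux of the dye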
CaCdr1 efflux inh: Candida Cdr1 efflux pump inhibition; S. cerevisiae AD/CaCDR1, Nile Red efflux, flow cytometry; shares compounds with Efflux pump inh; inhibition, % at 10 µM; 1,700 compounds, 1% hits;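 active = inhibition above the screen-wide mean plus twice its standard deviation, cut at about 32% in these data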
Numbers without * were called inactive. Most compounds without a hit are left out; they make up all but 2.2% or so of the library.

`Cc1ccc(C)c(Cn2nnc3c(=O)[nH]c(C4CCN(S(=O)(=O)c5ccc(S(=O)(=O)N(C)C)cc5)CC4)nc32)c1` gave HDAC3 inhib 5.8, AI-2 QS mod 8.9, T cruzi repl 24.2, Efflux pump inh 0.4, PolyA inh 1.2, Cmpd fluor yeast 93.3, Mdr1 pump inh -0.3, CaCdr2 efflux inh 116.5 and CaCdr1 efflux inh 0.0.
Screening O=C(NN1C(=O)/C(=C/c2cccs2)SC1=S)c1cccnc1 returned HDAC3 inhib 6.4, AI-2 QS mod 25.1, Efflux pump inh -0.2, PolyA inh 4.5, Cmpd fluor yeast 105.0, Mdr1 pump inh -0.2, CaCdr2 efflux inh 93.0 and CaCdr1 efflux inh 0.1.
O=C(CSc1nnc(Cc2cccs2)n1Cc1ccco1)Nc1cccc(Cl)c1 was read as HDAC3 inhib 17.1, AI-2 QS mod -0.9, T cruzi repl 36.5, Efflux pump inh -0.1, PolyA inh -2.4, Cmpd fluor yeast 136.8, Mdr1 pump inh 0.2, CaCdr2 efflux inh 89.3 and CaCdr1 efflux inh 2.0.
`OC(COCc1cccs1)CN1CCN(c2cccc(C(F)(F)F)c2)CC1` (configuration not stated) gave HDAC3 inhib 13.7, AI-2 QS mod 19.9, T cruzi repl 7.6, Efflux pump inh 6.8*, PolyA inh -2.3, Cmpd fluor yeast 105.6, Mdr1 pump inh 0.0, CaCdr2 efflux inh 112.4 and CaCdr1 efflux inh 0.0.
`Cc1cc(NC(=O)CCC(=O)N(c2cccnc2)C(C(=O)NC2CCCC2)c2ccccc2)no1` (configuration not stated) gave HDAC3 inhib -0.9, AI-2 QS mod 38.2, T cruzi repl -13.9, Efflux pump inh 0.1, PolyA inh -14.6, Cmpd fluor yeast 222.7, Mdr1 pump inh 3.4, CaCdr2 efflux inh 109.4 and CaCdr1 efflux inh 0.2.
`CC1C(=O)N2CCCc3cc(S(=O)(=O)N4CCCCC4)cc1c32` (configuration not stated) gave HDAC3 inhib 1.0, AI-2 QS mod 5.7, T cruzi repl -2.0, Efflux pump inh 0.7*, PolyA inh -5.0, Cmpd fluor yeast 105.0, Mdr1 pump inh -0.2, CaCdr2 efflux inh 99.3 and CaCdr1 efflux inh 0.2.
Screening O=C(C[n+]1cc(-c2ccc(Cl)cc2)n2c1CCC2)N1c2ccccc2Sc2ccccc21 returned HDAC3 inhib 3.4, AI-2 QS mod 34.7, T cruzi repl 45.9, Efflux pump inh 0.1 and PolyA inh 9.8.
Screening N#CC(C#N)=C1C=C2C=C(N3CCOCC3)CCC2CC1 (configuration not stated) returned AI-2 QS mod 22.9, T cruzi repl 19.4, PolyA inh 17.7, Cmpd fluor yeast 183.5, Mdr1 pump inh 1.6, CaCdr2 efflux inh 205.7* and CaCdr1 efflux inh 0.7.
For O=C(C1CCC1)N1CCc2cc(S(=O)(=O)NCCN3CCN(c4ccccc4F)CC3)ccc21 the results were HDAC3 inhib 0.2, AI-2 QS mod 26.2, T cruzi repl 28.0, Efflux pump inh 1.1*, PolyA inh 14.6, Cmpd fluor yeast 86.5, Mdr1 pump inh 0.0, CaCdr2 efflux inh 99.6 and CaCdr1 efflux inh -0.2.
Screening O=C1C(Cc2cccc([N+](=O)[O-])c2)SC(=Nc2ccccc2)N1c1ccccc1 (configuration not stated) returned HDAC3 inhib -5.7, AI-2 QS mod 23.0, T cruzi repl -0.4, Efflux pump inh 13.5*, PolyA inh -0.3, Cmpd fluor yeast 119.6, Mdr1 pump inh 0.6, CaCdr2 efflux inh 110.2 and CaCdr1 efflux inh 0.0.
Screening O=[N+]([O-])c1cccc(S(=O)(=O)NCCCn2ccnc2)c1 returned HDAC3 inhib -2.1, AI-2 QS mod 11.5, T cruzi repl -3.2, Efflux pump inh -0.1 and PolyA inh -1.6.
For CC(/C=C1\SC(=S)N(NC(=O)c2ccncc2)C1=O)=C\c1ccccc1 the results were HDAC3 inhib -0.2, AI-2 QS mod 27.1, T cruzi repl -18.5, Efflux pump inh 0.4, PolyA inh -14.5, Cmpd fluor yeast 87.6, Mdr1 pump inh -0.1, CaCdr2 efflux inh 86.9 and CaCdr1 efflux inh -0.2.
`O=C(C[n+]1cc(-c2ccccc2)n2c1CCCCC2)c1ccc(Br)cc1` gave HDAC3 inhib -4.4, AI-2 QS mod 38.1, T cruzi repl 20.4, Efflux pump inh 0.1 and PolyA inh 6.4.
`O=C(Cn1cc([N+](=O)[O-])cn1)Nc1ccn(Cc2c(F)c(F)c(F)c(F)c2F)n1` gave HDAC3 inhib -2.6, AI-2 QS mod 6.2, T cruzi repl 12.1, Efflux pump inh -0.1 and PolyA inh 12.0.
For Cc1ccc(CNC(=O)CCSCc2ccccc2F)cc1 the results were HDAC3 inhib 0.4, AI-2 QS mod -36.7, T cruzi repl 5.7, Efflux pump inh -0.1 and PolyA inh 14.1.
`C=CCn1c(SCc2cc(=O)n3ccsc3n2)nc2ccccc2c1=O` gave HDAC3 inhib 2.6, AI-2 QS mod 13.2, T cruzi repl -0.8, Efflux pump inh 0.5*, PolyA inh 6.7, Cmpd fluor yeast 89.9, Mdr1 pump inh 0.1, CaCdr2 efflux inh 100.1 and CaCdr1 efflux inh 0.2.
`COCCCn1c(SCC(=O)OC2CCCCC2)nnc1-c1ccco1` gave HDAC3 inhib 4.2, AI-2 QS mod -9.6, T cruzi repl -1.9, Efflux pump inh -0.1 and PolyA inh 9.9.
For Cc1cc(NC(=O)CCC(=O)N(CC(=O)NC2CCCC2)Cc2ccc(F)cc2)no1 the results were HDAC3 inhib -0.3, AI-2 QS mod 34.9, T cruzi repl 13.9, Efflux pump inh 0.0, PolyA inh -8.5, Cmpd fluor yeast 110.0, Mdr1 pump inh 0.1, CaCdr2 efflux inh 114.4 and CaCdr1 efflux inh 0.1.
Screening Cc1nn(Cc2cccc(C(=O)N3N=C(C(F)F)CC3(O)C(F)F)c2)c(C)c1[N+](=O)[O-] (configuration not stated) returned HDAC3 inhib 2.8, AI-2 QS mod 13.3, T cruzi repl -22.5, Efflux pump inh -0.1 and PolyA inh -27.6.
`Cn1nc(C(F)(F)F)c2cc(C(=O)Nc3ccc(F)cc3F)sc21` gave HDAC3 inhib 3.6, AI-2 QS mod 13.8, T cruzi repl 4.9, Efflux pump inh 0.0 and PolyA inh -15.4.
`O=C1C(Cc2ccc3[nH]ccc3c2)NC(=S)N1c1ccccc1` (configuration not stated) gave HDAC3 inhib 5.7, AI-2 QS mod 13.1, T cruzi repl -7.1, Efflux pump inh 0.0 and PolyA inh 7.9.

Source: PubChem (several laboratories)
